Test results published in ChEMBL document CHEMBL1122702, “Radiohalogen-labeled imaging agents. 3. Compounds for measurement of brain blood flow by emission tomography” (J Med Chem, 1984).

What was measured:
Format in all cases: ADME, organism-based
Rattus norvegicus [1] = species on record: Rattus norvegicus; assay: The distribution of the 131 I-labeled compound at 30 min was evaluated in rat liver as Percent of injected dose per gram in the organ; details: in vivo, 0.5 h
In short: (§1)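 Male Sprague-Dawley rats (200–300 g, free access to food and water), lightly ether-anesthetized and restrained, received a 0.2 mL saline tail-vein bolus of 10–20 μCi 131I-labeled compound. They were decapitated at the stated time, and organs were excised, weighed and gamma-counted. Percent injected dose was determined against a calibrated external standard made by serial dilution of the injectate. n = 1–4 rats.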

Rattus norvegicus [2] = species on record: Rattus norvegicus; assay: Ratio of distribution of the [131I]-labeled compound at 30 min in rat kidney over uptake in blood; details: other tissue, 0.5 h
In short: (§2)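 Male Sprague-Dawley rats (200–300 g, fed ad libitum), ether-anesthetized, got a tail-vein bolus of 0.2 mL saline containing 10–20 μCi 131I compound and were decapitated at the stated time. Organs were weighed and gamma-counted against a serially diluted external standard. Organ/blood ratio was calculated from % dose per gram of organ. Animal numbers per time point were 1–4.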

Rattus norvegicus [3] = species on record: Rattus norvegicus; assay: The distribution of the 131 I-labeled compound at 5 min was evaluated in rat heart as Percent of injected dose per gram in the organ; details: in vivo; in short: as §1
Rattus norvegicus [4] = species on record: Rattus norvegicus; assay: Ratio of distribution of the [131I]-labeled compound at 5 min in rat heart over uptake in blood; details: other tissue; in short: as §2
Rattus norvegicus [5] = species on record: Rattus norvegicus; assay: Ratio of distribution of the [131I]-labeled compound at 30 min in rat liver over uptake in blood; details: other tissue, 0.5 h; in short: as §2
Rattus norvegicus [6] = species on record: Rattus norvegicus; assay: Ratio of distribution of the [131I]-labeled compound at 30 min in rat brain over uptake in blood; details: 0.5 h; in short: as §2
Rattus norvegicus [7] = species on record: Rattus norvegicus; assay: Ratio of distribution of the [131I]-labeled compound at 30 min in rat heart over uptake in blood; details: other tissue, 0.5 h; in short: as §2
Rattus norvegicus [8] = species on record: Rattus norvegicus; assay: The distribution of the 131 I-labeled compound at 30 min was evaluated in rat kidney as Percent of injected dose in the total organ; details: in vivo, 0.5 h; in short: as §1
Rattus norvegicus [9] = species on record: Rattus norvegicus; assay: The distribution of the 131 I-labeled compound at 30 min was evaluated in rat heart as Percent of injected dose per gram in the organ; details: in vivo, 0.5 h; in short: as §1
Rattus norvegicus [10] = species on record: Rattus norvegicus; assay: Ratio of distribution of the [131I]-labeled compound at 5 min in rat liver over uptake in blood; details: other tissue; in short: as §2
Rattus norvegicus [11] = species on record: Rattus norvegicus; assay: The distribution of the 131 I-labeled compound at 30 min was evaluated in rat blood as Percent of injected dose per gram in the organ; details: in vivo, 0.5 h; in short: as §1
Rattus norvegicus [12] = species on record: Rattus norvegicus; assay: The distribution of the 131 I-labeled compound at 30 min was evaluated in rat kidney as Percent of injected dose per gram in the organ; details: in vivo, 0.5 h; in short: as §1
Rattus norvegicus [13] = species on record: Rattus norvegicus; assay: The distribution of the 131 I-labeled compound at 5 min was evaluated in rat heart as Percent of injected dose in the total organ; details: in vivo; in short: as §1
Rattus norvegicus [14] = species on record: Rattus norvegicus; assay: The distribution of the 131 I-labeled compound at 5 min was evaluated in rat kidney as Percent of injected dose in the total organ; details: in vivo; in short: as §1
Rattus norvegicus [15] = species on record: Rattus norvegicus; assay: The distribution of the 131 I-labeled compound at 5 min was evaluated in rat kidney as Percent of injected dose per gram in the organ; details: in vivo; in short: as §1
Rattus norvegicus [16] = species on record: Rattus norvegicus; assay: The distribution of the 131 I-labeled compound at 5 min was evaluated in rat lung as Percent of injected dose per gram in the organ; details: in vivo; in short: as §1
Rattus norvegicus [17] = species on record: Rattus norvegicus; assay: The distribution of the 131 I-labeled compound at 30 min was evaluated in rat brain as Percent of injected dose in the total organ; details: in vivo, 0.5 h; in short: as §1
Rattus norvegicus [18] = species on record: Rattus norvegicus; assay: The distribution of the 131 I-labeled compound at 5 min was evaluated in rat brain as Percent of injected dose per gram in the organ; details: in vivo; in short: as §1
Rattus norvegicus [19] = species on record: Rattus norvegicus; assay: Ratio of distribution of the [131I]-labeled compound at 5 min in rat brain over uptake in blood; in short: as §2
Rattus norvegicus [20] = species on record: Rattus norvegicus; assay: Ratio of distribution of the [131I]-labeled compound at 5 min in rat kidney over uptake in blood; details: other tissue; in short: as §2
Rattus norvegicus [21] = species on record: Rattus norvegicus; assay: The distribution of the 131 I-labeled compound at 5 min was evaluated in rat brain as Percent of injected dose in the total organ; details: in vivo; in short: as §1
Rattus norvegicus [22] = species on record: Rattus norvegicus; assay: The distribution of the 131 I-labeled compound at 5 min was evaluated in rat liver as Percent of injected dose per gram in the organ; details: in vivo; in short: as §1
Rattus norvegicus [23] = species on record: Rattus norvegicus; assay: The distribution of the 131 I-labeled compound at 30 min was evaluated in rat heart as Percent of injected dose in the total organ; details: in vivo, 0.5 h; in short: as §1
Rattus norvegicus [24] = species on record: Rattus norvegicus; assay: The distribution of the 131 I-labeled compound at 30 min was evaluated in rat lung as Percent of injected dose per gram in the organ; details: in vivo, 0.5 h; in short: as §1
Rattus norvegicus [25] = species on record: Rattus norvegicus; assay: Ratio of distribution of the [131I]-labeled compound at 5 min in rat lung over uptake in blood; details: other tissue; in short: as §2
Rattus norvegicus [26] = species on record: Rattus norvegicus; assay: The distribution of the 131 I-labeled compound at 30 min was evaluated in rat liver as Percent of injected dose in the total organ; details: in vivo, 0.5 h; in short: as §1
Rattus norvegicus [27] = species on record: Rattus norvegicus; assay: Ratio of distribution of the [131I]-labeled compound at 30 min in rat lung over uptake in blood; details: other tissue, 0.5 h; in short: as §2
Rattus norvegicus [28] = species on record: Rattus norvegicus; assay: The distribution of the 131 I-labeled compound at 5 min was evaluated in rat liver as Percent of injected dose in the total organ; details: in vivo; in short: as §1
Rattus norvegicus [29] = species on record: Rattus norvegicus; assay: The distribution of the 131 I-labeled compound at 5 min was evaluated in rat blood as Percent of injected dose per gram in the organ; details: in vivo; in short: as §1
Rattus norvegicus [30] = species on record: Rattus norvegicus; assay: The distribution of the 131 I-labeled compound at 30 min was evaluated in rat brain as Percent of injected dose per gram in the organ; details: in vivo, 0.5 h; in short: as §1

| SMILES | Dose (Rattus norvegicus [1]) [%] | Ratio (Rattus norvegicus [2]) | Dose (Rattus norvegicus [3]) [%] | Ratio (Rattus norvegicus [4]) | Ratio (Rattus norvegicus [5]) | Ratio (Rattus norvegicus [6]) | Ratio (Rattus norvegicus [7]) | Dose (Rattus norvegicus [8]) [%] | Dose (Rattus norvegicus [9]) [%] | Ratio (Rattus norvegicus [10]) | Dose (Rattus norvegicus [11]) [%] | Dose (Rattus norvegicus [12]) [%] | Dose (Rattus norvegicus [13]) [%] | Dose (Rattus norvegicus [14]) [%] | Dose (Rattus norvegicus [15]) [%] | Dose (Rattus norvegicus [16]) [%] | Dose (Rattus norvegicus [17]) [%] | Dose (Rattus norvegicus [18]) [%] | Ratio (Rattus norvegicus [19]) | Ratio (Rattus norvegicus [20]) | other results |
| --- | --- | --- | --- | --- | --- | --- | --- | --- | --- | --- | --- | --- | --- | --- | --- | --- | --- | --- | --- | --- | --- |
| COc1cc(CC(C)NCC#N)c(OC)cc1I (stereo not given) | 1.2 | 9.2 | 0.52 | 4.7 | 9.2 | 2.4 | 3 | 2.2 | 0.39 | 4.8 | 0.13 | 1.2 | 0.69 | 4.8 | 1.5 | 2.6 | 0.61 | 0.3 | 3 | 15 | Dose (Rattus norvegicus [21]): 0.61%; Dose (Rattus norvegicus [22]): 0.53%; Dose (Rattus norvegicus [23]): 0.3%; Dose (Rattus norvegicus [24]): 1.9%; Ratio (Rattus norvegicus [25]): 24; Dose (Rattus norvegicus [26]): 9.5%; Ratio (Rattus norvegicus [27]): 15; Dose (Rattus norvegicus [28]): 8.4%; Dose (Rattus norvegicus [29]): 0.11%; Dose (Rattus norvegicus [30]): 0.31% |
| COc1cc(CC(C)NCC2CC2)c(OC)cc1I (stereo not given) | 0.97 | 8.6 | 0.91 | 7.6 | 11 | 2.1 | 3.3 | 1.7 | 0.3 | 4.5 | 0.09 | 0.77 | 0.71 | 2 | 1.1 | 7.8 | 0.35 | 0.33 | 2.8 | 9.2 | Dose (Rattus norvegicus [21]): 0.62%; Dose (Rattus norvegicus [22]): 0.55%; Dose (Rattus norvegicus [23]): 0.23%; Dose (Rattus norvegicus [24]): 2.4%; Ratio (Rattus norvegicus [25]): 65; Dose (Rattus norvegicus [26]): 8.9%; Ratio (Rattus norvegicus [27]): 26; Dose (Rattus norvegicus [28]): 3.9%; Dose (Rattus norvegicus [29]): 0.12%; Dose (Rattus norvegicus [30]): 0.19% |
